Series [1] deals with M. polymorpha sporelings. Briefly: Evans blue viability assay, M. polymorpha sporelings. The following applies: 1 h at 22 °C, n = 4, Figure 2A. The series is classed as cell-based, Marchantia polymorpha. In a few lines: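 Marchantia polymorpha sporelings (Tak-1 × Tak-2 cross, held 4 days in water) incubated with peptide for 1 h at 22 °C, then stained with Evans blue 150 μg/mL. Stained (dead) and unstained (live) cells counted; viability taken from live/dead ratio. Boiled sporelings (95 °C, 10 min) served as 100% dead. Four biological replicates, mean ± SE, Dunnett's T3 versus 0 μM.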

For series [2], the system named is E. gracilis cells. Briefly: Evans blue viability assay, E. gracilis. The format is cell-based, Euglena gracilis. The following applies: 9 nM–90 μM peptide, 3 h at 26 °C, n = 3, Figure 2C. The gist of the method:
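Euglena gracilis was grown in CM medium pH 3.5 (26 °C, 100 rpm) to OD730 0.23, then incubated with peptide (9 nM–90 μM) for 3 h at 26 °C. Cells pelleted and stained with Evans blue 150 μg/mL for 20 min, washed three times, then live and dead cells counted microscopically. Viability = live/dead ratio relative to untreated cells. Three biological replicates, mean ± SD.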

Series [3] relates to tobacco (Nicotiana tabacum) Bright Yellow-2 (BY-2) cells. In words: Evans blue cell viability assay, BY-2 cells. The series is classed as cell-based.
In series [4] the test system is C. reinhardtii cells. Briefly: Colony formation viability assay, C. reinhardtii. The series is classed as cell-based, Chlamydomonas reinhardtii. The conditions noted are these: for Cell death in C. reinhardtii (colony formation assay): 2.5 μM peptide, 20 min in TAP medium with 40 mM sucrose, n = 3, Figure 2C. The gist of the method: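 Log-phase Chlamydomonas reinhardtii wild-type cc125+ (2 days after subculture, grown in TAP at 23 °C under constant light) exposed to peptide (39 nM–2.5 μM) for 20 min in TAP with 40 mM sucrose. Cells washed, plated on TAP agar, colonies counted. Viability = colonies with peptide ÷ colonies without. Three biological replicates, mean ± SD.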

Series [5] deals with A. thaliana root epidermal cells. In words: FM4-64 uptake into A. thaliana roots. The series is classed as cell-based, Arabidopsis thaliana. The following applies: dTat-Sar-EED4 30 μM, FM4-64 10 μM, Figure 4B. The gist of the method: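 Roots of Col-0 seedlings (7–9 days) pretreated 30 min at 25 °C in 1/2 MS with 0.6% v/v DMSO or 30 μM ES9-17. FM4-64 (10 μM) then added, ± peptide, for 30 min at 25 °C in the dark. Confocal imaging at Ex/Em 488/620–680 nm. Mean intensity of manually segmented whole cytoplasm was divided by that of the apical plasma membrane, for more than 100 cells from 8 roots.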

In series [6] the test system is A. thaliana cotyledons. In words: Peptide-mediated Citrine transduction. The following applies: 90 μM peptide, Citrine 200 μg/mL, CLSM, Figure 2B. The series is classed as cell-based, Arabidopsis thaliana. In a few lines: (§1)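 Col-0 cotyledons (seedlings 7–9 days) or Nipponbare calli (1 week on N6D, 30 °C, constant light) vacuum/compression-infiltrated with 200 μg/mL Citrine, with 90 μM peptide or alone as control. Incubation 1 h: cotyledons at 22 °C, calli at 30 °C. Washed twice with 1/2 MS plus 1% sucrose; confocal imaging at Ex/Em 488/515–560 nm.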

For series [7], the system named is O. sativa calli. Briefly: Evans blue viability assay, O. sativa calli. The format is cell-based, Oryza sativa. The following applies: 1 h, vacuum/compression infiltration, n = 4, Figure 2A, particularly dTat-Sar-EED5.
In another series the test system is tobacco BY-2 cells. In words: Peptide-mediated Citrine transduction. The series is classed as cell-based, Nicotiana tabacum. The conditions noted are these: for Citrine internalization into BY-2 cells at lower peptide concentrations: 9 nM–9 μM peptide (low concentrations), Figure S2; for Citrine fluorescence in the nuclei of BY-2 cells: 1 h incubation. In a few lines: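 Exponentially growing BY-2 cells (OD600 0.5) mixed in a glass-bottom dish with Citrine plus peptide, or with individual peptide domains as controls, for 1 h at 26 °C. Citrine-only cells served as control. Uptake was imaged directly by confocal microscopy at Ex/Em 488/515–580 nm.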

The subject of series [8] is O. sativa calli. In words: Peptide-mediated Citrine transduction. The following applies: 90 μM peptide, Citrine 200 μg/mL, CLSM, Figure 2B. The format is cell-based, Oryza sativa. The gist of the method: as §1
Series [9] deals with M. polymorpha sporelings. In words: Peptide-mediated Citrine transduction. The format is cell-based, Marchantia polymorpha. The following applies: 90 μM peptide, Citrine 200 μg/mL, 1 h at 22 °C, CLSM, Figure 2B. The gist of the method: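 Sporelings incubated 1 h at 22 °C in solution with 90 μM peptide and 200 μg/mL Citrine; Citrine alone served as control. Time-gated confocal detection (0.5–12.0 ns) at Ex/Em 510/546–566 nm.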

Series [10] concerns A. thaliana cotyledons. In words: Evans blue viability assay, A. thaliana cotyledons. The series is classed as cell-based, Arabidopsis thaliana. The conditions noted are these: 1 h, vacuum/compression infiltration, n = 4, Figure 2A, particularly dTat-Sar-EED5.
Series [11] deals with E. gracilis cells. Briefly: Peptide-mediated Citrine transduction. The series is classed as cell-based, Euglena gracilis. The conditions noted are these: 9 μM peptide, Citrine 100 μg/mL, 3 h at 26 °C, CLSM, Figure 2D. The gist of the method: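 Euglena suspension (OD730 0.23) exposed to Citrine with or without peptide in culture medium in a 96-well plate, 3 h at 26 °C, shaking at 100 rpm. Confocal imaging: Citrine at Ex/Em 488/520–550 nm, chlorophyll at 488/660–720 nm.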

Series [12] relates to C. reinhardtii cells. Briefly: Peptide-mediated Citrine transduction. The format is cell-based, Chlamydomonas reinhardtii. The conditions noted are these: 156 nM peptide, Citrine 100 μg/mL, 20 min (b14 says 3 h), CLSM, Figure 2D. In a few lines: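 Log-phase Chlamydomonas cells suspended in TAP containing 156 nM peptide, 100 μg/mL Citrine and 40 mM sucrose, for 20 min. Cells washed and mounted on slides; Citrine-only cells served as control. Confocal imaging: Citrine at Ex/Em 488/520–550 nm, chlorophyll at 488/660–720 nm.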

Setting [13] is: 90 μM peptide, Citrine 100 μg/mL, CLSM, Figure 1D.

Consider three substances from PMC8790739 (JACS Au, 2022).

Some results are limits rather than exact numbers.

For the substance rrrqrrkkr-(Sar)6-GWWG [dTat-Sar-EED4], in the series on M. polymorpha sporelings [1], the “Cell death in M. polymorpha sporelings” value is given as “did not cause severe cell death”. Moreover, the “Cytotoxicity toward E. gracilis” value in the series on E. gracilis cells [2] is on record as “Neither peptide exhibited cytotoxicity”. Besides, the “Cytotoxicity to BY-2 cells after prolonged treatment” value in series [3] (90 μM for up to 48 h, n = 3, Figure S1) was “did not result in significant cytotoxicity”. The “Toxicity to BY-2 cells compared between the two peptides” value in [3] (1 h treatment, 9 μM to 9 mM, Figure 1B) is “less toxic than dTat-Sar-EED5”. The “Cell death in C. reinhardtii (colony formation assay)” value in the series on C. reinhardtii cells [4] is “induced severe cell death”. Also, the “Toxicity to C. reinhardtii cells compared between the two peptides” value with C. reinhardtii cells [4] (concentrations of 156 nM or more, 20 min, colony formation assay, Figure 2C) is “slightly more toxic”. For the same substance, the “Enhancement of FM4-64 uptake, DMSO-treated samples” value in series [5] (DMSO 0.6% v/v) was “slight”. Moreover, in series [5] (ES9-17 30 μM), the “Enhancement of FM4-64 uptake, ES9-17-treated samples” value was “more pronounced”. The “Transfer of Citrine to the nucleus in A. thaliana cotyledon cells” value in the series with A. thaliana cotyledons [6] (1 h) is listed as “appeared to be transferred to the nucleus”. The “Citrine internalization into A. thaliana cotyledons” value in the series with A. thaliana cotyledons [6] (1 h at 22 °C) was “Citrine internalization was observed”. In the series with O. sativa calli [7], the “Concentrations at which toxic to O. sativa calli” value was at least 90 µM. Besides, the “Citrine internalization into BY-2 cells at lower peptide concentrations” value in the series on tobacco BY-2 cells (CLSM) was “no Citrine internalization was observed”. Moreover, in the series on tobacco BY-2 cells (setting [13]), the “Citrine fluorescence in the nuclei of BY-2 cells” value is recorded as “detected Citrine fluorescence in the nuclei of some cells”. Further, the “Citrine internalization into BY-2 cells, time-lapse CLSM” value in the series with tobacco BY-2 cells (90 μM peptide, Citrine 100 μg/mL, Figure 1C, Movies S1, S2) is reported as “rapid internalization of Citrine into BY-2 cells within a few minutes”. The “Transfer of Citrine to the nucleus in O. sativa calli” value with O. sativa calli [8] (1 h) is reported as “such behavior was not detected”. Besides, the “Citrine internalization into O. sativa calli” value with O. sativa calli [8] (1 h at 30 °C) was “Citrine internalization was observed”. Besides, in the series on M. polymorpha sporelings [9], the “Citrine internalization into M. polymorpha sporelings” value is listed as “Citrine internalization was observed”. For the same substance, the “Concentrations at which toxic to A. thaliana cotyledons” value with A. thaliana cotyledons [10] was at least 90 µM.
(Sar)6-GFWFG [Sar-EED5]: the “Citrine uptake by BY-2 cells with individual peptide domains” value in the series with tobacco BY-2 cells (90 μM of each peptide domain, 1 h, Citrine 100 μg/mL, CLSM, Figure 1D) is reported as “did not show Citrine uptake”.
For the substance rrrqrrkkr-(Sar)6-GFWFG [dTat-Sar-EED5], the “Cell death in M. polymorpha sporelings” value in the series with M. polymorpha sporelings [1] is “did not cause severe cell death”. Besides, in the series on E. gracilis cells [2], the “Cytotoxicity toward E. gracilis” value was “Neither peptide exhibited cytotoxicity”. Moreover, the “Citrine internalization into E. gracilis” value with E. gracilis cells [11] is reported as “Citrine was internalized”. Moreover, the “Citrine internalization into C. reinhardtii” value with C. reinhardtii cells [12] is reported as “Citrine was internalized”. In addition, in the series with C. reinhardtii cells [4], the “Cell death in C. reinhardtii (colony formation assay)” value is listed as “induced severe cell death”. Further, in the series with O. sativa calli [7], the “Concentrations at which toxic to O. sativa calli” value was at least 90 µM. For the same substance, in the series on tobacco BY-2 cells (CLSM), the “Citrine internalization into BY-2 cells at lower peptide concentrations” value is “negligible Citrine uptake”. For the same substance, the “Citrine fluorescence in the nuclei of BY-2 cells” value in the series with tobacco BY-2 cells (setting [13]) is on record as “detected Citrine fluorescence in the nuclei of some cells”. Further, the “Concentrations at which toxic to A. thaliana cotyledons” value in the series with A. thaliana cotyledons [10] is at least 90 µM.
